ChEMBL document CHEMBL5678806, “NMS-P937, an orally available, specific small-molecule polo-like kinase 1 inhibitor with antitumor activity in solid and hematologic malignancies” (Mol Cancer Ther, 2012)
Activity calls are given as the source filed them. The rule behind the calls is not given here.

Experiments:
[1] = molecular target: Serine/threonine-protein kinase PLK3 (Homo sapiens) (UniProt Q9H4B4); assay: Inhibition of PLK3 (unknown origin) at 10 micromol/L in presence of [gamma-33P]ATP relative to control; conditions: dose 10.0 µmol/L
[2] = molecular target: Cytoplasmic tyrosine-protein kinase BMX (Homo sapiens) (UniProt P51813); assay: Inhibition of recombinant human Bmx assessed as residual activity at 0.1 uM relative to control
[3] = molecular target: Homeodomain-interacting protein kinase 2 (Homo sapiens) (UniProt Q9H2X6); assay: Inhibition of N-terminal His6-tagged recombinant human HIPK2 (165 to 564 residues) expressed in baculovirus infected Sf21 cells assessed as residual activity at 0.1 uM relative to control
[4] = molecular target: Calcium/calmodulin-dependent protein kinase type II subunit delta (Homo sapiens) (UniProt Q13557); assay: Inhibition of recombinant full length human CaMKIIdelta assessed as residual activity at 1 uM relative to control
[5] = molecular target: Tyrosine-protein kinase Lyn (Homo sapiens, UniProt P07948); assay: Inhibition of N-terminal his6-tagged recombinant full-length human Lyn expressed in Sf21 cells assessed as residual activity at 1 uM relative to control
[6] = molecular target: Dual specificity mitogen-activated protein kinase kinase 7 (Homo sapiens) (UniProt O14733); assay: Inhibition of N-terminal GST-tagged recombinant human MKK7beta (2 to end residues) expressed in E. coli assessed as residual activity at 1 uM relative to control
[7] = molecular target: Serine/threonine-protein kinase PAK 3 (Homo sapiens) (UniProt O75914); assay: Inhibition of C-terminal 6His-tagged recombinant human full-length PAK3 expressed in baculovirus infected Sf21 cells assessed as residual activity at 1 uM relative to control
SF-539 = assay: Antiproliferative activity against human SF-539 cells assessed as inhibition of cell growth incubated for 72 hrs by cell-titer glo assay; assay type: functional, cell-based; conditions: SF-539, 72 h
Procedure, shortened: (§1)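 Cells from ATCC or ECACC, kept in supplier-recommended medium with 1% penicillin-streptomycin at 37°C, 5% CO₂. Seeded at 10,000–30,000/cm² (adherent) or 100,000/mL (nonadherent) in medium with 10% fetal calf serum. Dosed after 24 h in duplicate with serial dilutions. Viable cells read by CellTiter-Glo 72 h later. IC50 from sigmoidal fit. At least two independent experiments.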

SK-N-MC = assay: Antiproliferative activity against human SK-N-MC cells assessed as inhibition of cell growth incubated for 72 hrs by cell-titer glo assay; assay type: functional, cell-based
SK-BR-3 = assay: Antiproliferative activity against human SK-BR-3 cells assessed as inhibition of cell growth incubated for 72 hrs by cell-titer glo assay; assay type: functional, cell-based; conditions: SK-BR-3, 72 h
Hs-578T = assay: Antiproliferative activity against human Hs-578T cells assessed as inhibition of cell growth incubated for 72 hrs by cell-titer glo assay; assay type: functional, cell-based
Procedure, shortened: (§2)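 Cells seeded at 10,000–30,000/cm² (adherent) or 100,000/mL (nonadherent) in medium with 10% fetal calf serum; after 24 h, treated in duplicate with serial dilutions for 72 h. Viable cell number read by CellTiter-Glo luminescence; IC50 from sigmoidal fit; at least two independent experiments.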

HCC1395 = assay: Antiproliferative activity against human HCC1395 cells assessed as inhibition of cell growth incubated for 72 hrs by cell-titer glo assay; assay type: functional, cell-based; conditions: HCC1395, 72 h; procedure, shortened: as §2
LS180 = assay: Antiproliferative activity against human LS180 cells assessed as inhibition of cell growth incubated for 72 hrs by cell-titer glo assay; assay type: functional, cell-based; conditions: LS180, 72 h; procedure, shortened: as §2
NCI-H358 = assay: Antiproliferative activity against human NCI-H358 cells assessed as inhibition of cell growth incubated for 72 hrs by cell-titer glo assay; assay type: functional, cell-based; conditions: NCI-H358, 72 h; procedure, shortened: as §1
CAL-12T = assay: Antiproliferative activity against human CAL-12T cells assessed as inhibition of cell growth incubated for 72 hrs by cell-titer glo assay; assay type: functional, cell-based
Procedure, shortened: (§3)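 Cells seeded 10,000–30,000/cm² (adherent) or 100,000/mL (suspension) in medium with 10% fetal calf serum; after 24 h treated in duplicate with serial dilutions for 72 h. Viable cells read by CellTiter-Glo luminescence; IC50 from sigmoidal fit; at least two independent experiments.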

NCI-H1975 = assay: Antiproliferative activity against human NCI-H1975 cells assessed as inhibition of cell growth incubated for 72 hrs by cell-titer glo assay; assay type: functional, cell-based; conditions: NCI-H1975, 72 h; procedure, shortened: as §1
OVCAR-8 = assay: Antiproliferative activity against human OVCAR-8 cells assessed as inhibition of cell growth incubated for 72 hrs by cell-titer glo assay; assay type: functional, cell-based; conditions: OVCAR-8, 72 h; procedure, shortened: as §1
BXPC-3 = assay: Antiproliferative activity against human BXPC-3 cells assessed as inhibition of cell growth incubated for 72 hrs by cell-titer glo assay; assay type: functional, cell-based; conditions: BXPC-3, 72 h; procedure, shortened: as §3
DU-145 = assay: Antiproliferative activity against human DU-145 cells assessed as inhibition of cell growth incubated for 72 hrs by cell-titer glo assay; assay type: functional, cell-based; conditions: DU-145, 72 h; procedure, shortened: as §3
M14 = assay: Antiproliferative activity against human M14 cells assessed as inhibition of cell growth incubated for 72 hrs by cell-titer glo assay; assay type: functional, cell-based; conditions: M14, 72 h; procedure, shortened: as §2
697 = assay: Antiproliferative activity against human 697 cells assessed as inhibition of cell growth incubated for 72 hrs by cell-titer glo assay; assay type: functional, cell-based; conditions: Homo sapiens, 697, 72 h; procedure, shortened: as §3
MOLT-4 = assay: Antiproliferative activity against human MOLT-4 cells assessed as inhibition of cell growth incubated for 72 hrs by cell-titer glo assay; assay type: functional, cell-based; conditions: MOLT-4, 72 h; procedure, shortened: as §1
[8] = AUC in Beagle dog at 5 mg/kg, iv by LC-MS analysis; assay type: ADME, organism-based, Canis lupus familiaris; conditions: in vivo
[9] = Tmax in Sprague-Dawley rat at 10 mg/kg, po by LC-MS analysis; assay type: ADME, organism-based; conditions: in vivo
[10] = Oral bioavailability in nu/nu mouse at 10 mg/kg by LC-MS analysis; assay type: ADME, organism-based; conditions: in vivo
A2780 [11] = assay: Induction of cell cycle arrest in human A2780 cells assessed as accumulation of cells in G2/M phase by measuring CDK1 phosphorylation on Tyr15 incubated for 24 hrs by Western blotting analysis; assay type: functional, cell-based; conditions: dose 0.02-0.2 µmol/L
Procedure, shortened: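 A2780 ovarian carcinoma cells treated 24 h with a range of concentrations, with DMSO and nocodazole controls. 20 µg protein extract separated by SDS-PAGE and immunoblotted with chemiluminescent detection. Probed for total and phospho-Thr210 PLK1, phospho-Ser10 histone H3, phospho-Thr199 NPM and phospho-Tyr15 CDK1. Total NPM, tubulin and total CDK1 served as loading controls.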

NHDF [12] = assay: Induction of mitosis in human NHDF cells at 0.0001 to 100 uM incubated for >= 24 hrs followed by compound washout by cell titer glow assay; assay type: toxicity, cell-based; conditions: dose 0.0001-100 µM
NHDF [13] = assay: Cytotoxicity against human NHDF cells assessed as reduction in cell number at 0.5 to 1 uM incubated for 8 hrs followed by compound washout and measured after 24 to 48 hrs by cell titer glow assay; assay type: toxicity, cell-based; conditions: dose 0.5-1 µM
A2780 [14] = assay: Antitumor activity against human A2780 cells xenografted in nu/nu mouse assessed as tumor growth inhibition at 60 mg/kg, po administered for 10 days; conditions: time 10.0 day

Calcium/calmodulin-dependent protein kinase type II subunit delta (Homo sapiens), sequence (Q13557 whole entry): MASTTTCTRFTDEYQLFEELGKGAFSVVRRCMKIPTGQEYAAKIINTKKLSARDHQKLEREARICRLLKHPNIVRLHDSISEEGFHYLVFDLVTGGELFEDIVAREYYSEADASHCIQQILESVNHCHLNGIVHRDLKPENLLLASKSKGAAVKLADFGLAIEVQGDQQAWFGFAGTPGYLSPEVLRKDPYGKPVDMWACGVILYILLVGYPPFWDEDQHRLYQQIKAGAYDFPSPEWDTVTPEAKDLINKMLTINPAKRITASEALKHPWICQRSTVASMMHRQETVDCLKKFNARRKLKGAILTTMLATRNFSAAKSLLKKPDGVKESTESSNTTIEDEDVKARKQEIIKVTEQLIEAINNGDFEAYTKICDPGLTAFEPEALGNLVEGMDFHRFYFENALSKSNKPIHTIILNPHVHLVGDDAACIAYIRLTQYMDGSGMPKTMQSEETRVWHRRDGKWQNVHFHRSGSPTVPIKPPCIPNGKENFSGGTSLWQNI
Serine/threonine-protein kinase PAK 3 (Homo sapiens), sequence (O75914 whole entry, looked up): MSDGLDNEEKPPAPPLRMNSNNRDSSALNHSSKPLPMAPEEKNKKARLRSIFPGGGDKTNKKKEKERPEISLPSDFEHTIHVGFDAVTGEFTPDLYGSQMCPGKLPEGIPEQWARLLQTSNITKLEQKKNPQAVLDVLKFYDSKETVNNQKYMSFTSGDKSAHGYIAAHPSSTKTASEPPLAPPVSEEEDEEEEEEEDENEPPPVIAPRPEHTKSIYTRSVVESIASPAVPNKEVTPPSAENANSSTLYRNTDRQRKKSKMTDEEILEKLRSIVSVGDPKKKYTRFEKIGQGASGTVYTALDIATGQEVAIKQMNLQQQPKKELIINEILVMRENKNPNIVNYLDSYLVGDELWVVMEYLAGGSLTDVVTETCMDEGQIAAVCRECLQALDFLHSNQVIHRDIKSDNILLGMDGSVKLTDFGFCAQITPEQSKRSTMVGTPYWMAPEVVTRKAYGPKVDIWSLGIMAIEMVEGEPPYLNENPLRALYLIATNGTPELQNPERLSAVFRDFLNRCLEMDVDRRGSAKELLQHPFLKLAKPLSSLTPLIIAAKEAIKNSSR
Dual specificity mitogen-activated protein kinase kinase 7 (Homo sapiens), sequence (O14733 whole entry): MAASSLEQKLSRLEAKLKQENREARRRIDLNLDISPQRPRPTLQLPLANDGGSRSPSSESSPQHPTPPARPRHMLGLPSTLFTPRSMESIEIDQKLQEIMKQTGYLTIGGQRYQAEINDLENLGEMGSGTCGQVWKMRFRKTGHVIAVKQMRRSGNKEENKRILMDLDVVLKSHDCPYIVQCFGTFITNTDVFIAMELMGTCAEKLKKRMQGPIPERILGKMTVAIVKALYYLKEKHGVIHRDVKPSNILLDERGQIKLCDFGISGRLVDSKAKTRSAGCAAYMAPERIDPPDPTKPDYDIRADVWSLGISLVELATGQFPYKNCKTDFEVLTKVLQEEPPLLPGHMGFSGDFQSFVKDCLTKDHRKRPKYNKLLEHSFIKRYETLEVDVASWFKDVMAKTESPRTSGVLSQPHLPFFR
Serine/threonine-protein kinase PLK3 (Homo sapiens), sequence (Q9H4B4 whole entry, looked up): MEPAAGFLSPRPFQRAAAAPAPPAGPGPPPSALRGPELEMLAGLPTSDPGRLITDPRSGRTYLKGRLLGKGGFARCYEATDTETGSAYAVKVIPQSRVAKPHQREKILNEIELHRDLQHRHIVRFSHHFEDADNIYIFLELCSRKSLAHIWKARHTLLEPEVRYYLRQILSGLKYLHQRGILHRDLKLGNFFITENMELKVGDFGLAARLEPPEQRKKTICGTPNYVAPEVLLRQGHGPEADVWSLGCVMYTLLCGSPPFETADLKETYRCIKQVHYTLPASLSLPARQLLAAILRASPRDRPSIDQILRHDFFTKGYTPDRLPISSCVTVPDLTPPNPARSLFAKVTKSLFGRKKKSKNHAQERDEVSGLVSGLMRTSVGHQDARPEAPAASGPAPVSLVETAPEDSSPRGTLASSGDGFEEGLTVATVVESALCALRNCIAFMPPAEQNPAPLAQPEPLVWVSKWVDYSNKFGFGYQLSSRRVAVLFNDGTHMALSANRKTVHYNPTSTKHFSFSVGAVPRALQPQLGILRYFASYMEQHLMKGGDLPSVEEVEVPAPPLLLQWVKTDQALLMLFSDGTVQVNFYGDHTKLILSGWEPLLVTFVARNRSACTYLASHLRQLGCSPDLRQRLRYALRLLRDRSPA
Homeodomain-interacting protein kinase 2 (Homo sapiens), sequence (Q9H2X6 whole entry, looked up, the tested form may be a part): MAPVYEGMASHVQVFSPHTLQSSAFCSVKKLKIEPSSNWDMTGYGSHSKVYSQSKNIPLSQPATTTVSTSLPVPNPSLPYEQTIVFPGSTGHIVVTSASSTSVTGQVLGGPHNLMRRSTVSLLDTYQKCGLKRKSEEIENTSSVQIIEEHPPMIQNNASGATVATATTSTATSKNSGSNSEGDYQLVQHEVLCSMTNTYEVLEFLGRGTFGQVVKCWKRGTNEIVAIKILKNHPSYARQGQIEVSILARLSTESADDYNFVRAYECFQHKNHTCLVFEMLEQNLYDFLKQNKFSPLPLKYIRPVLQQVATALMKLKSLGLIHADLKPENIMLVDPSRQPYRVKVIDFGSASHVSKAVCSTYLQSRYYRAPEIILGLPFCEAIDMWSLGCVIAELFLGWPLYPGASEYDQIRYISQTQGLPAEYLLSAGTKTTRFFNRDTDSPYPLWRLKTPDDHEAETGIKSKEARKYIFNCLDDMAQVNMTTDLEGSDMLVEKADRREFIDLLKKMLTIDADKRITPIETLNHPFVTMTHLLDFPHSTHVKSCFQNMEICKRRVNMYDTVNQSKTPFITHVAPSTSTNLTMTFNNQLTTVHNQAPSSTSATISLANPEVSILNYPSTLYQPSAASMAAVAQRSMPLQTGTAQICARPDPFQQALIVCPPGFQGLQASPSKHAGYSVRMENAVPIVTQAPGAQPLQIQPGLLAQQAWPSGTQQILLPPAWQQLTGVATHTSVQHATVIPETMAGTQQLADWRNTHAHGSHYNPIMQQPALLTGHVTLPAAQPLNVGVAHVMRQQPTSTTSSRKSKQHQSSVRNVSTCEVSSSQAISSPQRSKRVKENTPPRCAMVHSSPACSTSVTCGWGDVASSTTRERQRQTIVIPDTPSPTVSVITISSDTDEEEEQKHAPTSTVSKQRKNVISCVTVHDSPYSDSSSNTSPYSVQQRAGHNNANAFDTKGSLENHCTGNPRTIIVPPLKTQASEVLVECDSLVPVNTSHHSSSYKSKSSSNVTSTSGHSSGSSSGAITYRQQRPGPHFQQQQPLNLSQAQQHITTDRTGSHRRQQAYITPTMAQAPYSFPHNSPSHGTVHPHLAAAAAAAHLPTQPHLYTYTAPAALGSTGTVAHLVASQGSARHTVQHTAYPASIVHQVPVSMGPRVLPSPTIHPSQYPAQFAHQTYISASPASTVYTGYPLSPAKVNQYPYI
Cytoplasmic tyrosine-protein kinase BMX (Homo sapiens), sequence (P51813 whole entry, the tested form may be a part): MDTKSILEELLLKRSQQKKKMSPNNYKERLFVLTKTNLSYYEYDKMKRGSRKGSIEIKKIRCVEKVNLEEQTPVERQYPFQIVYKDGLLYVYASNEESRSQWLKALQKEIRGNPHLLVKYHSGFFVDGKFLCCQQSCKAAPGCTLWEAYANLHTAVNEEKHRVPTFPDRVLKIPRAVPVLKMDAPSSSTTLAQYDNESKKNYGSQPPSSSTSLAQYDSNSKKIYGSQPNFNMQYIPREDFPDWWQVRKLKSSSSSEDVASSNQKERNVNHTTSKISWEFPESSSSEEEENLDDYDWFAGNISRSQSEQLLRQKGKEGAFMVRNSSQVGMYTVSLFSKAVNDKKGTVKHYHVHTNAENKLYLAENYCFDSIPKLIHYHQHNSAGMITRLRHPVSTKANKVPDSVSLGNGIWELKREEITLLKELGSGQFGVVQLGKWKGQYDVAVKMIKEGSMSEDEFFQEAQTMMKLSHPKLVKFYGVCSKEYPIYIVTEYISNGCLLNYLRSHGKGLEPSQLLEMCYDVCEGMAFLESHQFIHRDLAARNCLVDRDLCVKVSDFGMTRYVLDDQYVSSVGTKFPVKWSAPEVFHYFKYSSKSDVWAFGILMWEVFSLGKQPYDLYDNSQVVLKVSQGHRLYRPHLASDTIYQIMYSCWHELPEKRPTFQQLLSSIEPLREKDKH
Tyrosine-protein kinase Lyn, sequence (P07948 2-512 limits assumed): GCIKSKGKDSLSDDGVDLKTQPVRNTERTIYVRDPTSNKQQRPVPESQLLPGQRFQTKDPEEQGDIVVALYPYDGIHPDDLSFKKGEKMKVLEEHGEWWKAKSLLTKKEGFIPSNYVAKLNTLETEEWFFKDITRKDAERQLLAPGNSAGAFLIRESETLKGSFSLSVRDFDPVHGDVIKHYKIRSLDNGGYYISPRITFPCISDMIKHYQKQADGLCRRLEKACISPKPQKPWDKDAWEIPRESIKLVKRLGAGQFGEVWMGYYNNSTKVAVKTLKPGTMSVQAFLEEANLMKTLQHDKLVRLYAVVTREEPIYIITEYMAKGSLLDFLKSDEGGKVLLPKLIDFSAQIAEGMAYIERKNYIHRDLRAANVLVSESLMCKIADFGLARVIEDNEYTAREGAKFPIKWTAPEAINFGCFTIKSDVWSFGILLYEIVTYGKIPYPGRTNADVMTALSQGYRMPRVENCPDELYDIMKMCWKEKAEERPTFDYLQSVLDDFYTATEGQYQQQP

CN1CCN(c2ccc(OC(F)(F)F)c(Nc3ncc4c(n3)-c3c(c(C(N)=O)nn3CCO)CC4)c2)CC1 [ONVANSERTIB]
inhibition [1]: 40.2%
Activity [2]: 83%
Activity [3]: 118%
Activity [4]: 74%
Activity [5]: 198%
Activity [6]: 80%
Activity [7]: 90%
IC50 (SF-539): 47 nM
IC50 (SK-N-MC): 73 nM
IC50 (SK-BR-3): 35 nM
IC50 (Hs-578T): 251 nM
IC50 (HCC1395): 49 nM
IC50 (LS180): 192 nM
IC50 (NCI-H358): 175 nM
IC50 (CAL-12T): 191 nM
IC50 (NCI-H1975): 398 nM
IC50 (OVCAR-8): 59 nM
IC50 (BXPC-3): 117 nM
IC50 (DU-145): 252 nM
IC50 (M14): 67 nM
IC50 697: 26 nM
IC50 (MOLT-4): 45 nM
AUC [8]: 4.2 µM·h
Tmax [9]: 3 h
bioavailability [10]: 24%
Activity (A2780 [11]): Dose-Dependent Effect
Activity (NHDF [12]): Toxic
Activity (NHDF [13]): Toxic
TGI (A2780 [14]): Active
